Results reported in ChEMBL document CHEMBL3091303, “1,3-Dialkyl-substituted tetrahydropyrimido[1,2-f]purine-2,4-diones as multiple target drugs for the potential treatment of neurodegenerative diseases” (Bioorg Med Chem, 2013).

Columns and labels:
[1] = target: T1, Adenosine receptor A2b (Homo sapiens) (UniProt P29275); assay: Displacement of [3H]PSB-603 from human adenosine A2B receptor relative to control; set-up: concentration or dose not given beside the values; conditions: concentration not given here
T1 sequence (whole entry): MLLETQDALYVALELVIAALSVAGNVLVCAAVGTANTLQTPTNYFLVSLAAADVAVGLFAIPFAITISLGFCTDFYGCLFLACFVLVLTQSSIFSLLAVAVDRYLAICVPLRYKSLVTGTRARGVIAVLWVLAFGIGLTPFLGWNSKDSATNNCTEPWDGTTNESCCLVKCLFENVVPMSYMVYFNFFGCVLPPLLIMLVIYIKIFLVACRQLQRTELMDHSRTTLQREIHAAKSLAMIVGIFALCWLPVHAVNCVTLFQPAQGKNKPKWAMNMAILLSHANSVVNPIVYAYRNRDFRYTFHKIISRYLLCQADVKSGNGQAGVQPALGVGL

Adenosine receptor A1 [2] = target: T2, Adenosine receptor A1 (Rattus norvegicus, UniProt P25099); assay: Displacement of [3H]CCPA from adenosine A1 receptor in rat brain cortex; format: tissue-based
T2 sequence (P25099 whole entry): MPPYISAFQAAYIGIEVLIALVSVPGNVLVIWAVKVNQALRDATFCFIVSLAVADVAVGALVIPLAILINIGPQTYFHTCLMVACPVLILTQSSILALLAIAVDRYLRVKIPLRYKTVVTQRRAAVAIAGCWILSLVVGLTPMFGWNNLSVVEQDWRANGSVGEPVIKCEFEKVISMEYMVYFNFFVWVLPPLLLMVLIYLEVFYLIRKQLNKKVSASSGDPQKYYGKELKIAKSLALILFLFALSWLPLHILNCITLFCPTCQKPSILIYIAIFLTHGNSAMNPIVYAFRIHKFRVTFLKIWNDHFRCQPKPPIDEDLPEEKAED
How it was run: (§1)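 Radioligand binding to rat A1 receptors in rat brain cortical membrane preparations. Values are given as Ki, or as % inhibition of radioligand binding at the indicated concentration.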

Adenosine receptor A2a [3] = target: Adenosine receptor A2a (Homo sapiens, UniProt P29274); assay: Displacement of [3H]MSX-2 from human adenosine A2A receptor expressed in CHO cells; format: cell-based
How it was run: (§2)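 Radioligand binding to human receptors recombinantly expressed in Chinese hamster ovary (CHO) cells. Results are Ki, or % inhibition of radioligand binding at the indicated concentration.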

Adenosine receptor A2a [4] = target: Adenosine receptor A2a (Rattus norvegicus, UniProt P30543); assay: Displacement of [3H]MSX-2 from adenosine A2A receptor in rat brain striatum; format: tissue-based
[5] = target: T3, MAO-A (amine oxidase [flavin-containing] A) (Homo sapiens, UniProt P21397); assay: Inhibition of human MAO-A at 10 uM relative to control
T3 sequence (P21397 whole entry): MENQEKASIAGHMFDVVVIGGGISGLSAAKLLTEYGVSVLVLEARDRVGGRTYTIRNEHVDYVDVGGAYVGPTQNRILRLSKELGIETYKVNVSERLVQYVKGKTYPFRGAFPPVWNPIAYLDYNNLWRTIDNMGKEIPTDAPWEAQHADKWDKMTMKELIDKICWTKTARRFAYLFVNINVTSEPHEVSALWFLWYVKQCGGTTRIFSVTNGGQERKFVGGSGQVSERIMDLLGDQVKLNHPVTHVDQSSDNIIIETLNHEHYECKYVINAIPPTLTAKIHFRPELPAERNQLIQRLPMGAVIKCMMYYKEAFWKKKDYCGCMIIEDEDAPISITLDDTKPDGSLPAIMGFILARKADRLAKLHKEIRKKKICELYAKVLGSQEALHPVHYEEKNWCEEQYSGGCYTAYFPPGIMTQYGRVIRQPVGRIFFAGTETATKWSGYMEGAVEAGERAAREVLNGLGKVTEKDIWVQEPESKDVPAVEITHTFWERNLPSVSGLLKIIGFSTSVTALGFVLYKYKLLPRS
How it was run: (§3)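 Human MAO-A and MAO-B inhibition, screened first at a test concentration of 10 µM.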

[6] = target: T4, Adenosine receptor A3 (Homo sapiens) (UniProt P0DMS8); assay: Displacement of [3H]PSB-11 from human adenosine A3 receptor expressed in CHO cells relative to control; format: cell-based; set-up: concentration or dose not given beside the values; conditions: concentration not given here
T4 sequence (whole entry): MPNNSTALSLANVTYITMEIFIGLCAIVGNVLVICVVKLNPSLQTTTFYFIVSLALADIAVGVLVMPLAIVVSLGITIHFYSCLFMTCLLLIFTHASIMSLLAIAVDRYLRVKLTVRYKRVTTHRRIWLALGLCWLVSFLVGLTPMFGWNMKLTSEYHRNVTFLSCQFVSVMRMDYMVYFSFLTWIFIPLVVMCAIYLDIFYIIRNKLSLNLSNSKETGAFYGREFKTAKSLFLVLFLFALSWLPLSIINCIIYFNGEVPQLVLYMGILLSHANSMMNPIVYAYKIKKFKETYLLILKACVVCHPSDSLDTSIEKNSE

Adenosine receptor A3 = target: T5, Adenosine receptor A3 (Homo sapiens, UniProt P0DMS8); assay: Displacement of [3H]PSB-11 from human adenosine A3 receptor expressed in CHO cells; format: cell-based
T5 sequence (P0DMS8 whole entry): T4 sequence (whole entry)

[7] = target: T6, Amine oxidase [flavin-containing] B (Homo sapiens, UniProt P27338); assay: Inhibition of human MAO-B
T6 sequence (P27338 whole entry): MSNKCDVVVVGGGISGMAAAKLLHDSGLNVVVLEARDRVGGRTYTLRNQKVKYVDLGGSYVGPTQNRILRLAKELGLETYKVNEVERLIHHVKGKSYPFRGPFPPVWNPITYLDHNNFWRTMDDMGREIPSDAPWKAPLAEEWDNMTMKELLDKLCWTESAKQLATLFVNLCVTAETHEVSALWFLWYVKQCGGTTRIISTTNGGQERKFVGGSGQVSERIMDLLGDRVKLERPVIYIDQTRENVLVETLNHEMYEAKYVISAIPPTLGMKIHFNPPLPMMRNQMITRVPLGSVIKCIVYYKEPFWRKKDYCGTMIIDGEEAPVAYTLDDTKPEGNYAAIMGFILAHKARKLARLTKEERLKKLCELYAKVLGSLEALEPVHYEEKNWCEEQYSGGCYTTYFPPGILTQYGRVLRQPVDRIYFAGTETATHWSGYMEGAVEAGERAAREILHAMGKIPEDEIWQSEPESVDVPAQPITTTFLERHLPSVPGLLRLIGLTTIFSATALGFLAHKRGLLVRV

[8] = target: T7, Amine oxidase [flavin-containing] A (Homo sapiens, UniProt P21397); assay: Inhibition of human MAO-A; how it was run: as §3
T7 sequence (P21397 whole entry): T3 sequence (P21397 whole entry)

Adenosine receptor A2b = target: T8, Adenosine receptor A2b (Homo sapiens, UniProt P29275); assay: Displacement of [3H]PSB-603 from human adenosine A2B receptor
T8 sequence (P29275 whole entry): T1 sequence (whole entry)

[9] = target: T9, MAO-B (amine oxidase [flavin-containing] B) (Homo sapiens, UniProt P27338); assay: Inhibition of human MAO-B at 10 uM relative to control; how it was run: as §3
T9 sequence (P27338 whole entry): T6 sequence (P27338 whole entry)

Adenosine receptor A1 [10] = target: T10, Adenosine receptor A1 (Homo sapiens, UniProt P30542); assay: Displacement of [3H]CCPA from human adenosine A1 receptor expressed in CHO cells; format: cell-based; how it was run: as §2
T10 sequence (P30542 whole entry): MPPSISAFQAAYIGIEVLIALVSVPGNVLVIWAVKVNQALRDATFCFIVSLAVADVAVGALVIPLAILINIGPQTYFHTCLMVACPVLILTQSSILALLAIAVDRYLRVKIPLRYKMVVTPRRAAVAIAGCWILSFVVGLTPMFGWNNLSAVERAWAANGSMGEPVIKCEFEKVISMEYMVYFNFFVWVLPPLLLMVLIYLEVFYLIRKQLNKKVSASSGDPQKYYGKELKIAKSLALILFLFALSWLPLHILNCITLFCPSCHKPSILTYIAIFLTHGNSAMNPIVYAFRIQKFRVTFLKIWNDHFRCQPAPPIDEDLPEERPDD

[11] = target: T11, Adenosine receptor A1 (Rattus norvegicus) (UniProt P25099); assay: Displacement of [3H]CCPA from adenosine A1 receptor in rat brain cortex relative to control; format: tissue-based; set-up: concentration or dose not given beside the values; conditions: concentration not given here; how it was run: as §1
T11 sequence (whole entry): T2 sequence (P25099 whole entry)

Chain of Adenosine receptor A2a (Homo sapiens, UniProt P29274) (P29274 whole entry): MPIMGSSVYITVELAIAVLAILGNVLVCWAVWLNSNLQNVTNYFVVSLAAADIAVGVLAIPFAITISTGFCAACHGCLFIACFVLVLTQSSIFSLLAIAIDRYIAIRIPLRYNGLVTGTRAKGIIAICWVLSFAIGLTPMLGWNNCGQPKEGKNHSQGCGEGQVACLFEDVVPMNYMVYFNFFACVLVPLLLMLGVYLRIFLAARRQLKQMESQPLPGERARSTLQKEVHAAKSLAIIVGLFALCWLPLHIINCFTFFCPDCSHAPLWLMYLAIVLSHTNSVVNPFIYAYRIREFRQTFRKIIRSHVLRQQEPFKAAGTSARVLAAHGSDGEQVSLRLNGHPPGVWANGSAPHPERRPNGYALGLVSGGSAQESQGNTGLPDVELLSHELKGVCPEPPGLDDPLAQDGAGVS
Chain of Adenosine receptor A2a (Rattus norvegicus, UniProt P30543) (P30543 whole entry): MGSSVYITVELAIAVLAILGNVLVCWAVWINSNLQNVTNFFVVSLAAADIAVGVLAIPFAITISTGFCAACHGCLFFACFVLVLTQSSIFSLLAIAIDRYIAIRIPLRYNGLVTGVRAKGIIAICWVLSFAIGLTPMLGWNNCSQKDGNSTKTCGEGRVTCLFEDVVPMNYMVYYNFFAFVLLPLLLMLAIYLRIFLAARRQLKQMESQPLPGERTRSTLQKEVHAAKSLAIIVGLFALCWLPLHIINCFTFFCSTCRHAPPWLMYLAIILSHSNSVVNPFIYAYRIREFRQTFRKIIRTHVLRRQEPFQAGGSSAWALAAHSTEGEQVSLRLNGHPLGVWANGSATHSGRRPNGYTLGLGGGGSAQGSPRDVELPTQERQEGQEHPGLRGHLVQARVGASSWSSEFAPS

Structure (SMILES) | inhibition [1] | Ki (Adenosine receptor A1 [2]) | Ki (Adenosine receptor A2a [3]) | Ki (Adenosine receptor A2a [4]) | inhibition at 10 µM [5] | inhibition [6] | Ki (Adenosine receptor A3) | IC50 [7] | IC50 [8] | Ki (Adenosine receptor A2b) | inhibition at 10 µM [9] | Ki (Adenosine receptor A1 [10]) | inhibition [11]
Cn1c(=O)c2c(nc3n2CCCN3CCc2cccc(Cl)c2)n(C)c1=O | 1% | 1760 nM | 1350 nM | 166 nM | -4% | 43% | > 10000 nM | 1350 nM | > 10000 nM | > 1000 nM | – | – | –
C#CCn1c(=O)c2c(nc3n2CCCN3C2CCC2)n(C)c1=O | – | 1070 nM | 231 nM | 380 nM | – | 13% | > 10000 nM | > 10000 nM | – | 3970 nM | 19% | 866 nM | –
C#CCn1c(=O)c2c(nc3n2CCCN3CCc2ccc(O)cc2)n(C)c1=O | 12% | 501 nM | 346 nM | 276 nM | – | 28% | > 10000 nM | > 10000 nM | – | > 10000 nM | 37% | 8260 nM | –
C#CCn1c(=O)c2c(nc3n2CCCN3CCc2ccc(OC)cc2)n(C)c1=O | 8% | 3140 nM | 508 nM | 288 nM | – | 13% | > 1000 nM | > 10000 nM | – | > 1000 nM | 25% | 4400 nM | –
C#CCn1c(=O)c2c(nc3n2CCCN3Cc2ccccc2)n(C)c1=O | – | 135 nM | 253 nM | 533 nM | 5% | 34% | > 10000 nM | 3760 nM | > 10000 nM | 3520 nM | – | 249 nM | –
C#CCn1c(=O)c2c(nc3n2CCCN3CC2CCCO2)n(C)c1=O (stereo unspecified) | 6% | 169 nM | 1110 nM | 1430 nM | – | 9% | > 10000 nM | > 10000 nM | – | > 1000 nM | 30% | 1150 nM | –
Cn1c(=O)c2c(nc3n2CCCN3c2ccc(Cl)c(Cl)c2)n(C)c1=O | 3% | > 10000 nM | – | 4700 nM | 12% | 12% | > 1000 nM | 10000 nM | > 10000 nM | > 1000 nM | 50% | – | 28%
C#CCn1c(=O)c2c(nc3n2CCCN3CC2CCCCC2)n(C)c1=O | -5% | 219 nM | 510 nM | 498 nM | – | 5% | > 100 nM | > 10000 nM | – | > 1000 nM | 33% | 1870 nM | –
C#CCn1c(=O)c2c(nc3n2CCCN3C2CCCCC2)n(C)c1=O | – | 515 nM | 311 nM | 361 nM | – | 25% | > 10000 nM | > 10000 nM | – | 17100 nM | 26% | 2360 nM | –
Cn1c(=O)c2c(nc3n2CCCN3CCc2ccc(Cl)c(Cl)c2)n(C)c1=O | 10% | 7240 nM | 5250 nM | 780 nM | -2% | 23% | > 10000 nM | 86.9 nM | > 10000 nM | > 1000 nM | – | – | –
Cn1c(=O)c2c(nc3n2CCCN3CCc2ccc(Cl)cc2)n(C)c1=O | 8% | 3030 nM | 5610 nM | 515 nM | 4% | 38% | > 10000 nM | 624 nM | > 10000 nM | > 1000 nM | – | – | –
CCn1c(=O)c2c(nc3n2CCCN3c2ccc(O)cc2)n(CC)c1=O | 22% | > 10000 nM | – | 10900 nM | 11% | 29% | > 10000 nM | 10000 nM | > 10000 nM | > 1000 nM | 56% | – | 30%
C#CCn1c(=O)c2c(nc3n2CCCN3Cc2ccccc2OC)n(C)c1=O | 16% | 1060 nM | 417 nM | 641 nM | 4% | – | 4410 nM | 1800 nM | > 10000 nM | > 1000 nM | – | 605 nM | –
C#CCn1c(=O)c2c(nc3n2CCCN3c2ccc(F)cc2)n(C)c1=O | 7% | 1190 nM | 2120 nM | 1940 nM | – | 22% | > 10000 nM | > 10000 nM | – | > 1000 nM | 17% | 3610 nM | –
Cn1c(=O)c2c(nc3n2CCCN3CC(=O)N2CCN(Cc3ccccc3)CC2)n(C)c1=O | -7% | > 1500 nM | – | 14000 nM | 4% | 23% | > 300 nM | 10000 nM | > 10000 nM | > 300 nM | 55% | – | 0%
C#CCn1c(=O)c2c(nc3n2CCCN3CCc2cccs2)n(C)c1=O | 16% | 990 nM | 317 nM | 710 nM | – | 20% | > 1000 nM | > 10000 nM | – | > 1000 nM | 17% | 1410 nM | –
